Assay results taken from ChEMBL document CHEMBL3407439, “A facile and novel synthesis of N(2)-, C(6)-substituted pyrazolo[3,4-d]pyrimidine-4 carboxylate derivatives as adenosine receptor antagonists” (Eur J Med Chem, 2015).

How the values were obtained:
[1] = target: T1, Adenosine receptor A2b (Homo sapiens, UniProt P29275); experiment: Antagonist activity at human adenosine A2B receptor expressed in CHO cells assessed as inhibition of NECA-induced adenylyl cyclase activity; assay type: functional, cell-based
T1 sequence (P29275 whole entry): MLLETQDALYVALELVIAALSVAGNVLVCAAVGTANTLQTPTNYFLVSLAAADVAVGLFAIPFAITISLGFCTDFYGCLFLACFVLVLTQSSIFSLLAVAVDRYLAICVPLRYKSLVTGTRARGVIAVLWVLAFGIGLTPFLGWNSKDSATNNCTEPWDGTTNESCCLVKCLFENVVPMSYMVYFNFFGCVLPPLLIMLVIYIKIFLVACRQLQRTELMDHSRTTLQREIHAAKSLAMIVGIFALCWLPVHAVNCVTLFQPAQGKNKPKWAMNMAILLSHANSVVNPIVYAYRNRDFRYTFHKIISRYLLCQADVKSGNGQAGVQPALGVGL
Summary of the method: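 Membranes from CHO cells transfected with hA2B receptor incubated 20 min with 100 nM NECA, 150,000 cpm [α-32P]ATP and varying antagonist concentrations, in mixture lacking EGTA and NaCl. Ki derived from concentration-dependent inhibition of NECA-stimulated adenylyl cyclase activity; n = 3–6.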

[2] = target: T2, Adenosine receptor A1 (Homo sapiens, UniProt P30542); experiment: Displacement of [3H]CCPA from human adenosine A1 receptor expressed in CHO cells by Top Count analysis; assay type: cell-based
T2 sequence (P30542 whole entry): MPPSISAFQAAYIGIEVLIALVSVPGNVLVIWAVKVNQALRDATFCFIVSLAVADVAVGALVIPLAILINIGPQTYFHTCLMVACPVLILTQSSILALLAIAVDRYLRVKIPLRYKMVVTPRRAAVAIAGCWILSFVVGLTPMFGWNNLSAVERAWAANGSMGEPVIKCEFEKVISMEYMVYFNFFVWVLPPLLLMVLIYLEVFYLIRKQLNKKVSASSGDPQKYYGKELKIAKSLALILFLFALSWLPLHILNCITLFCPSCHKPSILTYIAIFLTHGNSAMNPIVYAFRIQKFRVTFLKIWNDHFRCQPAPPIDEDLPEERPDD
Summary of the method: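 Tritiated-radioligand competition binding at hA1 receptor, 3 h at room temperature; nonspecific binding with 1 mM theophylline. Separation by GF/B glass-fibre filtration, filter radioactivity counted by scintillation (57% efficiency). Ki from competition curves by nonlinear curve fitting.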

[3] = target: T3, Adenosine receptor A3 (Homo sapiens, UniProt P0DMS8); experiment: Displacement of [3H]HEMADO from human adenosine A3 receptor expressed in CHO cells by Top Count analysis; assay type: cell-based
T3 sequence (P0DMS8 whole entry): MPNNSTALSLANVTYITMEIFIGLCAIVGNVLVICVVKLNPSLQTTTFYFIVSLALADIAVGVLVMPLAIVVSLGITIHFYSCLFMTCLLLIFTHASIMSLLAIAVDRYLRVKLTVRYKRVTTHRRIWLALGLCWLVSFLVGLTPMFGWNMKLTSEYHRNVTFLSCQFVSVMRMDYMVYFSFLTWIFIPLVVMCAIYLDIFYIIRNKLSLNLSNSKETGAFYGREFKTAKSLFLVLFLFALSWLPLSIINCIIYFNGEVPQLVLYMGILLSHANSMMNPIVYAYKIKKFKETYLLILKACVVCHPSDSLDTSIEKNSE
Summary of the method: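 Competition against [3H]HEMADO binding at hA3 receptor in CHO cells, 3 h at room temperature; nonspecific binding defined with 100 µM R-PIA.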

[4] = target: Adenosine receptor A2a (Homo sapiens, UniProt P29274); experiment: Displacement of [3H]NECA from human adenosine A2A receptor expressed in CHO cells by Top Count analysis; assay type: cell-based
[5] = target: Adenosine receptors; A1 & A3 (Homo sapiens) (UniProt P30542+P0DMS8); experiment: Selectivity ratio of Ki for human adenosine A1 receptor to Ki for human adenosine A3 receptor
[6] = species on record: Homo sapiens; experiment: Selectivity ratio of Ki for human adenosine A2A receptor to Ki for human adenosine A3 receptor

Chain of Adenosine receptor A2a (P29274 whole entry): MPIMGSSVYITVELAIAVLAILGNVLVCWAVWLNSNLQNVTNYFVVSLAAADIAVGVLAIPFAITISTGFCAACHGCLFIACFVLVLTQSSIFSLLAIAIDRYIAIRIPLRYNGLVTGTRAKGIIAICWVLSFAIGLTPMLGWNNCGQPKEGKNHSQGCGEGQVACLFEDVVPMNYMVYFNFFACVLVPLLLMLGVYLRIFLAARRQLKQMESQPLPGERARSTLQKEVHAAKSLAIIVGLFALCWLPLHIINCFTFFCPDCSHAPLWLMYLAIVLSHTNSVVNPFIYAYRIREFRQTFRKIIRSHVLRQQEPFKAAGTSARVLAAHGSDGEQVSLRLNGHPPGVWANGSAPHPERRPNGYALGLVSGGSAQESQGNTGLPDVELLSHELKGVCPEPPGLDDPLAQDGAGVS

| Structure (SMILES) | Ki [1] [µM] | Ki [2] [µM] | Ki [3] [µM] | Ki [4] [µM] | Ratio Ki [5] | Ratio Ki [6] |
| --- | --- | --- | --- | --- | --- | --- |
| CC(C)n1cc2c(C(N)=O)nc(N)nc2n1 | > 20 | 8.2 | > 100 | 9.2 |  |  |
| CCOC(=O)c1nc(NC(=O)c2ccc(F)cc2)nc2nn(CC(C)(C)C)cc12 | > 20 | 2.7 | 4.3 | 5.7 | 0.62 | 1.3 |
| CCOC(=O)c1nc(NC(=O)c2ccccc2)nc2nn(C(C)C)cc12 | > 10 | 4.3 | 8.6 | 3.3 | 0.5 | 0.4 |
| CCOC(=O)c1nc(NC(=O)c2ccc(Cl)c(Cl)c2)nc2nn(CCc3ccccc3)cc12 | > 20 | > 100 | 2.2 | > 100 | > 46 | > 46 |
| CCOC(=O)c1nc(NC(=O)Cc2ccccc2)nc2nn(C(C)C)cc12 | > 10 | 0.6 | 13.3 | 8.8 | 0.04 | 0.66 |
| CCOC(=O)c1nc(NC(=O)c2ccc(C)cc2)nc2nn(C)cc12 | > 20 | > 100 | 100 | 11.8 | > 1 | 0.12 |
| CCOC(=O)c1nc(N(C(=O)c2ccccc2)C(=O)c2ccccc2)nc2nn(C(C)C)cc12 | > 20 | 17.7 | 5.4 | > 100 | 3.2 | > 18.5 |
| CCOC(=O)c1nc(N(C(=O)c2ccccc2)C(=O)c2ccccc2)nc2nn(C)cc12 | > 20 | > 100 | > 100 | > 100 |  |  |
| CCOC(=O)c1nc(NC(=O)c2ccc(C)cc2)nc2nn(CCc3ccccc3)cc12 | > 20 | > 100 | 3 | 6 | > 33 | 2 |
| CCOC(=O)c1nc(N(C(=O)c2ccccc2)C(=O)c2ccccc2)nc2nn(CCc3ccccc3)cc12 | > 20 | > 100 | > 100 | > 100 |  |  |
| CCOC(=O)c1nc(NC(=O)Cc2ccccc2)nc2nn(CCc3ccccc3)cc12 | > 10 | 0.6 | 10.4 | 2.4 | 0.05 | 0.2 |
| CCOC(=O)c1nc(N)nc2nn(C)cc12 | > 20 | 8.8 | 0.9 | 2 | 9.7 | 2.2 |
| CCOC(=O)c1nc(NC(=O)c2ccc(C)cc2)nc2nn(C(C)C)cc12 | > 20 | 0.7 | 28 | 2.3 | 0.02 | 0.1 |
| CCOC(=O)c1nc(N)nc2nn(CCc3ccccc3)cc12 | 60 | 3.5 | 18.1 | 4.8 | 0.19 | 0.26 |
| CCOC(=O)c1nc(NC(=O)c2ccc(Br)cc2)nc2nn(CCc3ccccc3)cc12 | > 20 | 2.6 | 3.6 | 4.2 | 0.72 | 1.2 |
| CCOC(=O)c1nc(NC(=O)c2ccc(C(F)(F)F)cc2)nc2nn(C(C)C)cc12 | > 20 | > 100 | > 100 | > 100 |  |  |
| CC(C)(C)Cn1cc2c(C(N)=O)nc(N)nc2n1 | > 20 | > 90 | 19.7 | > 80 | > 4.6 | > 4.1 |
| CCOC(=O)c1nc(NC(=O)c2ccc(F)cc2)nc2nn(C)cc12 | > 20 | > 100 | > 100 | 11.5 |  | < 0.14 |
| CCOC(=O)c1nc(NC(=O)c2ccc(C(F)(F)F)cc2)nc2nn(CCc3ccccc3)cc12 | > 20 | 2.5 | 5.8 | 7.5 | 0.5 | 1.3 |
| CCOC(=O)c1nc(N)nc2nn(CC(C)(C)C)cc12 | > 15 | 4 | 10.4 | 5 | 0.38 | 0.48 |
| CCOC(=O)c1nc(NC(=O)c2ccc(C(F)(F)F)cc2)nc2nn(C)cc12 | > 20 | > 100 | > 100 | > 100 |  |  |
| CCOC(=O)c1nc(NC(=O)c2ccccc2)nc2nn(CCc3ccccc3)cc12 | > 10 | 5.1 | 12.2 | 3.7 | 0.41 | 0.3 |
| CCOC(=O)c1nc(NC(=O)c2ccc(F)cc2)nc2nn(CCc3ccccc3)cc12 | > 20 | 5 | 6.8 | 6.1 | 0.73 | 0.8 |
| CCOC(=O)c1nc(N(C(=O)c2ccc(F)c(F)c2)C(=O)c2ccc(F)c(F)c2)nc2nn(C)cc12 | > 20 | > 100 | > 100 | > 100 |  |  |
| NC(=O)c1nc(N)nc2nn(CCc3ccccc3)cc12 | > 20 | 40.2 | 32.9 | 15.7 | 1.2 | 0.47 |
| CCOC(=O)c1nc(NC(=O)c2ccccc2)nc2nn(C)cc12 | > 20 | 14 | > 100 | 16.1 | < 0.14 | < 0.16 |
| CCOC(=O)c1nc(NC(=O)Cc2ccccc2)nc2nn(CC(C)(C)C)cc12 | > 20 | 2.7 | 4.3 | 5.7 | 0.62 | 1.3 |
| Cn1cc2c(C(N)=O)nc(N)nc2n1 | > 20 | 10.2 | > 100 | 3 |  |  |
